Assay results reported in ChEMBL document CHEMBL1128519, “Semisynthetic chemical modification of the antifungal lipopeptide echinocandin B (ECB): structure-activity studies of the lipophilic and geometric parameters of polyarylated acyl analogs of ECB” (J Med Chem, 1995).
In brackets after ≈: the same amount, converted by molar mass. Numbered stars: 1 amine (or outer) side, 2 acyl side, 3 side chain; on linkers, the order of the positions; unused ones are H or OH. Bridge positions count the residues as written; N and C are the ends. Square brackets hold non-standard residues; d marks the D form. Peptide text beside a SMILES is read from it. * marks the point of attachment. Orn(4R-OH,5R-OH) = O=C([C@H](C[C@@H](O)[C@@H](O)N[*:3])N[*:1])[*:2]; Benzoyl(4-(biphenyl-4-yl)) = O=C(c1ccc(-c2ccc(-c3ccccc3)cc2)cc1)*; hTyr(3S-OH,4S-OH) = N[C@H](C(=O)O)[C@H](O)[C@@H](O)c1ccc(O)cc1; X4 = CC(C)(C)OCCOc1ccc(-c2ccc(-c3ccc(C(=O)*)cc3)cc2)cc1; X6 = CCCCOCCOc1ccc(-c2ccc(-c3ccc(C(=O)*)cc3)cc2)cc1; Pro(3S-OH,4S-Me) = C[C@H]1CN[C@H](C(=O)O)[C@H]1O; X5 = O=C(c1ccc(C#Cc2ccc(C#Cc3ccccc3)cc2)cc1)*; Hyp = O=C(O)[C@@H]1C[C@@H](O)CN1

Key:
[1] = test system: Candida albicans; assay: Antifungal activity against Candida albicans; type: functional
In short: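 Broth microdilution, C. albicans A26 (ATCC 62342) grown on Sabouraud dextrose agar at 35 °C; inoculum 1 × 10^5 conidia/mL in antibiotic 3 broth. Compounds dissolved at 1.0 mg/mL in methanol, 2-fold serial dilutions from 80 µg/mL, duplicate. Read after 48 h at 35 °C. MIC = lowest concentration completely inhibiting visible growth.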

[2] = molecular target: Beta-1,3-glucan synthase (Candida albicans) (UniProt O13428); assay: In vitro inhibition of glucan synthase obtained from Candida albicans at a concentration of 10 ug/mL.
In short: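 Purified, solubilized β-(1,3)-D-glucan synthase prepared from C. albicans. Percent inhibition measured at 10 µg/mL compound, single determination.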

[3] = test system: Candida albicans; assay: In vivo antifungal activity administered intraperitoneally against Candida albicans infections in mice.; type: functional; conditions: ip
In short: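 Male ICR mice (18-20 g), X-irradiated with 400 r 24 h before iv tail-vein infection with 2 × 10^6 C. albicans A26 cells in saline. Compounds suspended in β-cyclodextrin, given parenterally at 0, 4, 24 and 48 h post-infection. 10 mice per dose, top dose 10 mg/kg with 2-fold dilutions down to 0.039 mg/kg. 7-day survival; ED50 by Reed-Muench.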

[4] = test system: Candida albicans; assay: In vivo antifungal activity administered orally against Candida albicans infections in mice.; type: functional; conditions: po
In short: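 X-irradiated (400 r, 24 h prior) male ICR mice infected iv with 2 × 10^6 C. albicans A26 cells. Oral gavage in cremophor (5%)/linoleic acid (8%)/water vehicle, b.i.d. × 4 starting immediately post-infection. 10 mice per dose level. Study ends at day 7; ED50 = dose giving 50% survival, by Reed-Muench.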

Sequence of Beta-1,3-glucan synthase (Candida albicans) (O13428 as listed by the source): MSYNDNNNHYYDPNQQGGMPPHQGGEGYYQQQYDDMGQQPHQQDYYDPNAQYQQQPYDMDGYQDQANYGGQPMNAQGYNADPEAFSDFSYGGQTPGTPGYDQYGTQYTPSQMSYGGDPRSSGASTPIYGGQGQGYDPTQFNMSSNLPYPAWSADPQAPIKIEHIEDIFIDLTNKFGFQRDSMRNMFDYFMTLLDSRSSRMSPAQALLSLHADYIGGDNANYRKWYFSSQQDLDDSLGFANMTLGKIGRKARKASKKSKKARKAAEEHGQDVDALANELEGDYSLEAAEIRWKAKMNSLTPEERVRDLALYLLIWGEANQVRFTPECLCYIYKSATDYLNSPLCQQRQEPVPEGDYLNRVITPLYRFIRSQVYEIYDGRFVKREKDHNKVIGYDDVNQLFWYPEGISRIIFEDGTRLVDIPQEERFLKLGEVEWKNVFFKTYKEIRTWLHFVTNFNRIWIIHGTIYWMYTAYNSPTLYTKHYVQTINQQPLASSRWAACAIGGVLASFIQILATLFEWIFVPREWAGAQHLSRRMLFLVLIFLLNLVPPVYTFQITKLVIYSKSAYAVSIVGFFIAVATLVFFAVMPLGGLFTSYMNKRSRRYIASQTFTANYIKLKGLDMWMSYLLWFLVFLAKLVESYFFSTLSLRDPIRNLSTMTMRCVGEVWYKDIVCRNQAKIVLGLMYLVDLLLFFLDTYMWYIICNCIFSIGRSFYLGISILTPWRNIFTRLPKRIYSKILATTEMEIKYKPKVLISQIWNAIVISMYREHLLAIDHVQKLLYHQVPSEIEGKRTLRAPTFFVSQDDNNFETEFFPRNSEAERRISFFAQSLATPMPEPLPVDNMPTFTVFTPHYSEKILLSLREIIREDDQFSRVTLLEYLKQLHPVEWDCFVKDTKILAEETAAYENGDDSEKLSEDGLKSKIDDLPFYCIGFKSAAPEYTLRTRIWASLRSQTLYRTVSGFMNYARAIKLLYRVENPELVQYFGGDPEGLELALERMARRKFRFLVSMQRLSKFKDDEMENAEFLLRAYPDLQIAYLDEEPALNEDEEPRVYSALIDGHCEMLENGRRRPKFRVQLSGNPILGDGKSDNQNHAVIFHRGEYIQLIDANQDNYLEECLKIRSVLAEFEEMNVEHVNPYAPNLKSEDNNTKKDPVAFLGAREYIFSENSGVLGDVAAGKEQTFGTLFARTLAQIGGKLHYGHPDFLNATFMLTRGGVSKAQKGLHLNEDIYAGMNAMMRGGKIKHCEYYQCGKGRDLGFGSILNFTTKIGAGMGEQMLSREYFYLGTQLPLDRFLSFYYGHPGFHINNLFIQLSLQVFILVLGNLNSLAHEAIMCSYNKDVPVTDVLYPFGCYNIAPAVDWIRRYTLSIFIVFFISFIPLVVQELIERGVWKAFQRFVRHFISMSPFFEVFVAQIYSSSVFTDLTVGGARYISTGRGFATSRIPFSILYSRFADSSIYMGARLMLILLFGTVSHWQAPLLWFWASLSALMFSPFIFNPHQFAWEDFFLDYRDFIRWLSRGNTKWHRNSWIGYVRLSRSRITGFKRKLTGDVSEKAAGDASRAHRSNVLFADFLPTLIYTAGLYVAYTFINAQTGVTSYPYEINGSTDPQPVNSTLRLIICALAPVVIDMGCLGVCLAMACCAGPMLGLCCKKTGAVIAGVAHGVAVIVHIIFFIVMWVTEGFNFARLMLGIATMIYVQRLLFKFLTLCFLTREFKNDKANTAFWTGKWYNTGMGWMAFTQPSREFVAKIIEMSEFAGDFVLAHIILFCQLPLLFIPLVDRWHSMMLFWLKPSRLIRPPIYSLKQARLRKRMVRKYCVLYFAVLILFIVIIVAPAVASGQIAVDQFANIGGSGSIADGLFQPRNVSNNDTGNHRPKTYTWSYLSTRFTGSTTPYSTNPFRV

SMILES | MIC [1] [µg/mL] | inhibition [2] [%] | ED50 [3] [mg/kg] | ED50 [4] [mg/kg]
C[C@@H](O)[C@@H]1NC(=O)[C@H]([C@H](O)[C@@H](O)c2ccc(O)cc2)NC(=O)[C@@H]2C[C@@H](O)CN2C(=O)[C@H]([C@@H](C)O)NC(=O)[C@@H](NC(=O)c2ccc(-c3ccc(-c4ccccc4)cc3)cc2)C[C@@H](O)[C@@H](O)NC(=O)[C@@H]2[C@@H](O)[C@@H](C)CN2C1=O ({Benzoyl(4-(biphenyl-4-yl))}-[Orn(4R-OH,5R-OH)]T[Hyp][hTyr(3S-OH,4S-OH)]T[Pro(3S-OH,4S-Me)]; lactam 1-C) | 0.078 (≈ 0.074 µM) | 78.8 | 1.3 | > 50
C[C@@H](O)[C@@H]1NC(=O)[C@H]([C@H](O)[C@@H](O)c2ccc(O)cc2)NC(=O)[C@@H]2C[C@@H](O)CN2C(=O)[C@H]([C@@H](C)O)NC(=O)[C@@H](NC(=O)c2ccc(C#Cc3ccc(C#Cc4ccccc4)cc3)cc2)C[C@@H](O)[C@@H](O)NC(=O)[C@@H]2[C@@H](O)[C@@H](C)CN2C1=O (X5-[Orn(4R-OH,5R-OH)]T[Hyp][hTyr(3S-OH,4S-OH)]T[Pro(3S-OH,4S-Me)]; lactam 1-C) | 0.01 (≈ 0.00907 µM) | 81.3 | 4.5 | 16
C[C@@H](O)[C@@H]1NC(=O)[C@H]([C@H](O)[C@@H](O)c2ccc(O)cc2)NC(=O)[C@@H]2C[C@@H](O)CN2C(=O)[C@H]([C@@H](C)O)NC(=O)[C@@H](NC(=O)c2ccc(-c3ccc(-c4ccc(OCCOC(C)(C)C)cc4)cc3)cc2)C[C@@H](O)[C@@H](O)NC(=O)[C@@H]2[C@@H](O)[C@@H](C)CN2C1=O (X4-[Orn(4R-OH,5R-OH)]T[Hyp][hTyr(3S-OH,4S-OH)]T[Pro(3S-OH,4S-Me)]; lactam 1-C) | 0.06 (≈ 0.0513 µM) | 76.1 | 0.4 | 21.3
CCCCOCCOc1ccc(-c2ccc(-c3ccc(C(=O)N[C@H]4C[C@@H](O)[C@@H](O)NC(=O)[C@@H]5[C@@H](O)[C@@H](C)CN5C(=O)[C@H]([C@@H](C)O)NC(=O)[C@H]([C@H](O)[C@@H](O)c5ccc(O)cc5)NC(=O)[C@@H]5C[C@@H](O)CN5C(=O)[C@H]([C@@H](C)O)NC4=O)cc3)cc2)cc1 (X6-[Orn(4R-OH,5R-OH)]T[Hyp][hTyr(3S-OH,4S-OH)]T[Pro(3S-OH,4S-Me)]; lactam 1-C) | 0.03 (≈ 0.0256 µM) | 80.1 | 0.3 | 13.6
